Values belong to the compound of their own block, whether it stands above or below them. Active and inactive are the calls of the source. No cut-off for these calls is given here.
How the values were obtained:
[1] = system: Mus musculus; assay: Antidyslipidemic activity in diabetic C57BL/KsJ db/db mouse model assessed as increase in plasma HDL-cholesterol level at 25 mg/kg, po qd for 10 days; type: functional
Outline: (§1)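 db/db mice (blood glucose 200−350, TG 170−250, cholesterol 170−250, HDL-C 32−40 mg/dL) dosed orally at 25 mg/kg daily for 10 days; retro-orbital blood taken on day 11 for plasma TG, cholesterol and HDL-C (and HDL-C/CHOL ratio); mean % change versus vehicle control, 5 mice per group; Student t test.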

[2] = system: Rattus norvegicus; assay: Antihyperlipidemic activity in Triton-induced dyslipidemic Wistar rat model assessed as reduction in triglyceride level at 100 mg/kg, po; type: functional; parameters: scale not given: the % may be the effect or the level left
Outline: (§2)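 Male Wistar rats, 8−10 weeks, about 160 g, fed normal pellet diet. Triton X-100 given at 400 mg/kg ip; compound given orally in 1% gum acacia. Retro-orbital blood taken 18 h after Triton and serum separated at 1500g for 10 min. TG and cholesterol measured by kit. Mean % change versus dyslipidemic control, 5 animals.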

[3] = system: Syrian golden hamster; assay: Antidyslipidemic activity in high fructose and high-fat diet fed dyslipidemic Syrian golden hamster model assessed as reduction in triglyceride level at 100 mg/kg/day for 7 days; type: functional, Mesocricetus auratus; parameters: scale not given: the % may be the effect or the level left
Outline: (§3)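 Syrian golden hamsters fed high-fructose high-fat diet; oral dosing in 1% gum acacia at 10, 30, 100 mg/kg (or 25 mg/kg) for 7 days, sham control given vehicle; plasma TG, cholesterol, LDL-C, HDL-C, glycerol and NEFA (kits), lipoprotein lipase activity and body weight; % change versus HFD control, six hamsters per group.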

[4] = system: Mus musculus; assay: Antidyslipidemic activity in diabetic C57BL/KsJ db/db mouse model assessed as reduction in plasma triglyceride level at 25 mg/kg, po qd for 10 days; type: functional; parameters: scale not given: the % may be the effect or the level left; outline: as §1
[5] = system: Mus musculus; assay: Reduction in body weight in diabetic C57BL/KsJ db/db mouse model in hyperglycemia at 25 mg/kg, po qd for 10 days relative to untreated control; type: functional
Outline: (§4)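 db/db mice (C57BL/KsJ, 12−18 weeks, 40−50 g, glucose 200−350 mg/dL), housed at 23 ± 2.0 °C on a 12 h light cycle. Oral dosing daily for 10 days. Blood glucose checked each morning through day 9. Body weight recorded daily from day 1 to day 10. Mean % change versus vehicle, 5 mice per group; Student t test.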

[6] = system: Mus musculus; assay: Antihyperglycemic activity in diabetic C57BL/KsJ db/db mouse model assessed as improvement in glucose tolerance in hyperglycemia at 25 mg/kg, po qd for 10 days; type: functional
Outline: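 Male/female C57BL/KsJ db/db mice, 12−18 weeks, 40−50 g, selected for glucose 200−350 mg/dL. Oral dosing daily for 10 days. OGTT on day 10 after an overnight fast: compound at −30 min, then 3 g/kg oral glucose at 0 min. Glucose read at 30, 60, 90 and 120 min. AUC taken versus vehicle, 5 mice per group.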

[7] = system: Mus musculus; assay: Antihyperglycemic activity in diabetic C57BL/KsJ db/db mouse model assessed as reduction in plasma insulin level in hyperglycemia at 25 mg/kg, po qd for 10 days; type: functional; parameters: scale not given: the % may be the effect or the level left
Outline: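 db/db mice dosed orally every day for 10 days. On day 11, retro-orbital blood was drawn and plasma insulin measured. Mean % change versus vehicle-treated control, 5 mice per group; Student t test.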

[8] = system: Mus musculus; assay: Antihyperglycemic activity in diabetic C57BL/KsJ db/db mouse model assessed as reduction in hyperglycemia at 25 mg/kg, po qd for 10 days; type: functional; parameters: scale not given: the % may be the effect or the level left; outline: as §4
[9] = system: Rattus norvegicus; assay: Antihyperlipidemic activity in Triton-induced dyslipidemic Wistar rat model assessed as reduction in phospholipid level at 100 mg/kg, po; type: functional; parameters: scale not given: the % may be the effect or the level left; outline: as §2
[10] = system: Mus musculus; assay: Antidyslipidemic activity in diabetic C57BL/KsJ db/db mouse model assessed as reduction in plasma cholesterol level at 25 mg/kg, po qd for 10 days; type: functional; parameters: scale not given: the % may be the effect or the level left; outline: as §1
[11] = system: Rattus norvegicus; assay: Antidiabetic activity in sucrose loaded Wistar rat model assessed as reduction in glucose levels at 100 mg/kg, po; type: functional; parameters: scale not given: the % may be the effect or the level left
[12] = system: Rattus norvegicus; assay: Antihyperlipidemic activity in Triton-induced dyslipidemic Wistar rat model assessed as reduction in cholesterol level at 100 mg/kg, po; type: functional; parameters: scale not given: the % may be the effect or the level left; outline: as §2
[13] = system: Syrian golden hamster; assay: Antidyslipidemic activity in high fructose and high-fat diet fed dyslipidemic Syrian golden hamster model assessed as increase in HDL-cholesterol level at 100 mg/kg/day for 7 days; type: functional, Mesocricetus auratus
[14] = system: Syrian golden hamster; assay: Antidyslipidemic activity in high fructose and high-fat diet fed dyslipidemic Syrian golden hamster model assessed as reduction in LDL-cholesterol level at 100 mg/kg/day for 7 days; type: functional, Mesocricetus auratus; parameters: scale not given: the % may be the effect or the level left; outline: as §3
[15] = system: Syrian golden hamster; assay: Antidyslipidemic activity in high fructose and high-fat diet fed dyslipidemic Syrian golden hamster model assessed as reduction in cholesterol level at 100 mg/kg/day for 7 days; type: functional, Mesocricetus auratus; parameters: scale not given: the % may be the effect or the level left
[16] = system: Mus musculus; assay: Antidyslipidemic activity in diabetic C57BL/KsJ db/db mouse model assessed as increase in plasma HDL-C/cholesterol ratio at 25 mg/kg, po qd for 10 days; type: functional; outline: as §1
[17] = system: Syrian golden hamster; assay: Antidyslipidemic activity in high fructose and high-fat diet fed dyslipidemic Syrian golden hamster model assessed as reduction in body weight at 100 mg/kg/day for 7 days; type: functional, organism-based; details: Mesocricetus auratus; outline: as §3
[18] = Mean residence time in Sprague-Dawley rat at 2.5 mg/kg, iv by LC-MS/MS method; type: ADME, organism-based; parameters: dose 2.5 mg/kg, route intravenous; details: in vivo
Outline: (§5)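 Male Sprague−Dawley rats given a single 2.5 mg/kg iv dose; one formulation was DMF/PG/water (2:4:4), 0.2 μ filtered. Blood drawn from 0.08 to 48 h. Plasma assayed by LC-MS/MS with linear range 0.78−400 ng/mL.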

[19] = system: Rattus norvegicus; assay: AUC in Sprague-Dawley rat at 25 mg/kg, po by LC-MS/MS method; details: in vivo
[20] = Oral bioavailability in Sprague-Dawley rat at 25 mg/kg by LC-MS/MS method; type: ADME, organism-based; details: in vivo
Outline: (§6)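 Male Sprague−Dawley rats given a single 25 mg/kg oral dose (aqueous 0.5% methyl cellulose suspension for one compound). Blood drawn from 0.08 to 48 h. LC-MS/MS, linear range 0.78−400 ng/mL.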

[21] = Elimination half life in Sprague-Dawley rat at 2.5 mg/kg, iv by LC-MS/MS method; type: ADME, organism-based; parameters: dose 2.5 mg/kg, route intravenous; details: in vivo, read-out: beta t1/2 (converted); outline: as §5
[22] = system: Mus musculus; assay: Antidiabetic activity in diabetic C57BL/KsJ db/db mouse model assessed as reduction in postprandial glucose level in hyperglycemia at 10 mg/kg, po measured 2 hrs post dose; type: functional; parameters: scale not given: the % may be the effect or the level left
Outline: (§7)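 db/db mice (C57BL/KsJ, 12−18 weeks, 40−50 g; selected by glucose 200−350 mg/dL) dosed orally daily for 10 consecutive days at 1, 3, 10, 25 or 50 mg/kg; postprandial blood glucose profile recorded on day 6 with food access interrupted; mean % change versus vehicle in 5 animals per group; Student t test.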

[23] = system: Rattus norvegicus; assay: Volume of distribution in Sprague-Dawley rat at 25 mg/kg, po by LC-MS/MS method; type: ADME, organism-based; parameters: dose 25 mg/kg, route oral; details: in vivo; outline: as §6
[24] = Tmax in Sprague-Dawley rat at 25 mg/kg, po by LC-MS/MS method; type: ADME, organism-based; parameters: dose 25 mg/kg, route oral; details: in vivo; outline: as §6
[25] = system: Mus musculus; assay: Antidiabetic activity in diabetic C57BL/KsJ db/db mouse model assessed as improvement in glucose tolerance in hyperglycemia at 1 mg/kg, po measured 2 hrs post dose; type: functional
[26] = system: Mus musculus; assay: Antidiabetic activity in diabetic C57BL/KsJ db/db mouse model assessed as reduction in postprandial glucose level in hyperglycemia at 25 mg/kg, po measured 2 hrs post dose; type: functional; parameters: scale not given: the % may be the effect or the level left; outline: as §7
[27] = Volume of distribution in Sprague-Dawley rat at 2.5 mg/kg, iv by LC-MS/MS method; type: ADME, organism-based; parameters: dose 2.5 mg/kg, route intravenous; details: in vivo; outline: as §5
[28] = system: Mus musculus; assay: Antidiabetic activity in diabetic C57BL/KsJ db/db mouse model assessed as improvement in glucose tolerance in hyperglycemia at 100 mg/kg, po measured 2 hrs post dose; type: functional
[29] = system: Mus musculus; assay: Antidiabetic activity in diabetic C57BL/KsJ db/db mouse model assessed as improvement in glucose tolerance in hyperglycemia at 10 mg/kg, po measured 2 hrs post dose; type: functional
[30] = Plasma clearance in Sprague-Dawley rat at 25 mg/kg, po by LC-MS/MS method; type: ADME, organism-based; parameters: dose 25 mg/kg, route oral; outline: as §6
[31] = system: Mus musculus; assay: Antidiabetic activity in diabetic C57BL/KsJ db/db mouse model assessed as reduction in postprandial glucose level in hyperglycemia at 50 mg/kg, po measured 2 hrs post dose; parameters: scale not given: the % may be the effect or the level left
[32] = Cmax in Sprague-Dawley rat at 25 mg/kg, po by LC-MS/MS method; type: ADME, organism-based; parameters: dose 25 mg/kg, route oral; details: in vivo; outline: as §6
[33] = Mean residence time in Sprague-Dawley rat at 25 mg/kg, po by LC-MS/MS method; type: ADME, organism-based; parameters: dose 25 mg/kg, route oral; details: in vivo; outline: as §6
[34] = Cmax in Sprague-Dawley rat at 2.5 mg/kg, iv by LC-MS/MS method; type: ADME, organism-based; parameters: dose 2.5 mg/kg, route intravenous; details: in vivo; outline: as §5
[35] = system: Mus musculus; assay: Antidiabetic activity in diabetic C57BL/KsJ db/db mouse model assessed as improvement in glucose tolerance in hyperglycemia at 25 mg/kg, po measured 2 hrs post dose; type: functional
[36] = system: Rattus norvegicus; assay: AUC in Sprague-Dawley rat at 2.5 mg/kg, iv by LC-MS/MS method; details: in vivo
[37] = Elimination half life in Sprague-Dawley rat at 25 mg/kg, po by LC-MS/MS method; type: ADME, organism-based; parameters: dose 25 mg/kg, route oral; details: in vivo, read-out: beta t1/2 (converted); outline: as §6
[38] = system: Mus musculus; assay: Antidiabetic activity in diabetic C57BL/KsJ db/db mouse model assessed as improvement in glucose tolerance in hyperglycemia at 3 mg/kg, po measured 2 hrs post dose; type: functional
[39] = system: Mus musculus; assay: Antidiabetic activity in diabetic C57BL/KsJ db/db mouse model assessed as reduction in postprandial glucose level in hyperglycemia at 1 mg/kg, po measured 2 hrs post dose; type: functional; parameters: scale not given: the % may be the effect or the level left; outline: as §7
[40] = system: Mus musculus; assay: Antidiabetic activity in diabetic C57BL/KsJ db/db mouse model assessed as reduction in postprandial glucose level in hyperglycemia at 3 mg/kg, po measured 2 hrs post dose; type: functional; parameters: scale not given: the % may be the effect or the level left; outline: as §7
[41] = Plasma clearance in Sprague-Dawley rat at 2.5 mg/kg, iv by LC-MS/MS method; type: ADME, organism-based; parameters: dose 2.5 mg/kg, route intravenous; outline: as §5

Compound: CC(C)NCC(O)COc1ccc2c(=O)cc(-c3cc(O)cc(O)c3)oc2c1 (racemic)
Activity [1]: 11.8%
Activity [2]: 32%
Activity [3]: 48.9%
Activity [4]: 14.2%
Activity [5]: inactive
Activity [6]: 33.2%
Activity [7]: 22.3%
Activity [8]: 39.5%
Activity [9]: 28%
Activity [10]: 15.3%
Activity [11]: 29%
Activity [12]: 32%
Activity [13]: 14.9%
Activity [14]: 47.7%
Activity [15]: 13.8%
Percent increase in HDL-C/cholesterol ratio vs vehicle [16]: 32.1
Activity [17]: Active

MRT [18]: 4.9 h
AUC [19]: 39.5 ng·h/mL
bioavailability [20]: 0.52%
half-life [21]: 4.83 h
Vd [23]: 16.18 L/kg
Tmax [24]: 0.33 h
Vd [27]: 16.2 L/kg
CL/F [30]: 54.5 mL/min/kg
Cmax [32]: 21.2 ng/mL
MRT [33]: 5.96 h
Cmax [34]: 1810 ng/mL
AUC [36]: 756 ng·h/mL
half-life [37]: 3.39 h
clearance [41]: 55 mL/min/kg
Compound: CC(C)NC[C@H](O)COc1ccc2c(=O)cc(-c3cc(O)cc(O)c3)oc2c1
Activity [1]: 23.1%
Activity [22]: 31.2%
Activity [4]: 21%
Activity [5]: inactive
Activity [25]: 12%
Activity [26]: 31.6%
Activity [6]: 29.7%
Activity [7]: 39.2%
Activity [8]: 45.6%
Activity [28]: 49.2%
Activity [29]: 30.7%
Activity [31]: 35.4%
Activity [35]: 41.1%
Activity [10]: 27%
Activity [38]: 19.7%
Percent increase in HDL-C/cholesterol ratio vs vehicle [16]: 68.7
Activity [39]: 12.1%
Activity [40]: 27.1%

Reference: ChEMBL document CHEMBL2169868, “Flavone-based novel antidiabetic and antidyslipidemic agents” (J Med Chem, 2012)
